Reference: ChEMBL document CHEMBL3414491, “Synthesis and antitumor activities evaluation of m-(4-morpholinoquinazolin-2-yl)benzamides in vitro and in vivo” (Eur J Med Chem, 2015)
Calls of active or inactive are those of the source. No cut-off for these calls is given here.

Columns and labels:
MCF7 = experiment: Antiproliferative activity against human MCF7 cells after 72 hrs by MTT assay; type: functional, cell-based; settings: MCF7, 72 h
Procedure, shortened: (§1)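 MTT: cells seeded at 1500–4000 per well, grown 24 h, then given serial dilutions (1% DMSO final) for 72 h at 37 °C. MTT was added for 4 h, formazan dissolved in DMSO and absorbance read at 490 nm. Three separate experiments in triplicate; IC50 is the concentration giving 50% cell death versus control.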

[1] = Antiproliferative activity against human HCT116 cells after 72 hrs by MTT assay; type: functional, cell-based; settings: HCT-116, 72 h; procedure, shortened: as §1
A549 = experiment: Antiproliferative activity against human A549 cells after 72 hrs by MTT assay; type: functional, cell-based; settings: A549, 72 h; procedure, shortened: as §1
[2] = Antiproliferative activity against human U87MG cells after 72 hrs by MTT assay; type: functional, cell-based, U-87MG ATCC; settings: U-87 MG; procedure, shortened: as §1
[3] = Inhibition of PI3K-mediated PI3K/Akt/mTOR pathway in human HCT116 cells assessed as reduction in Akt Ser473 phosphorylation at 10 uM incubated for 1 hr by Western blot method; type: cell-based; settings: HCT-116
Procedure, shortened: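 HCT-116 cells were seeded at 5 × 10⁵ per well and grown 16 h at 37 °C, then exposed to 10 µM for 1 h; vehicle control was 0.5% DMSO. Lysates were normalised by BCA, run on 10% SDS-PAGE, transferred to nitrocellulose and probed for AKT and p-Ser473 AKT, with β-actin as loading control. Detection was by chemiluminescence; bands were quantified densitometrically.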

[4] = molecular target: PI3-kinase p110-delta/p85-alpha (Homo sapiens, UniProt O00329); experiment: Inhibition of p110delta/p85alpha (unknown origin) using L-alpha-phosphatidylinositol incubated for 40 mins by ADP depletion detection based luciferase assay; type: protein-complex assay
Chain of PI3-kinase p110-delta/p85-alpha (P27986 whole entry): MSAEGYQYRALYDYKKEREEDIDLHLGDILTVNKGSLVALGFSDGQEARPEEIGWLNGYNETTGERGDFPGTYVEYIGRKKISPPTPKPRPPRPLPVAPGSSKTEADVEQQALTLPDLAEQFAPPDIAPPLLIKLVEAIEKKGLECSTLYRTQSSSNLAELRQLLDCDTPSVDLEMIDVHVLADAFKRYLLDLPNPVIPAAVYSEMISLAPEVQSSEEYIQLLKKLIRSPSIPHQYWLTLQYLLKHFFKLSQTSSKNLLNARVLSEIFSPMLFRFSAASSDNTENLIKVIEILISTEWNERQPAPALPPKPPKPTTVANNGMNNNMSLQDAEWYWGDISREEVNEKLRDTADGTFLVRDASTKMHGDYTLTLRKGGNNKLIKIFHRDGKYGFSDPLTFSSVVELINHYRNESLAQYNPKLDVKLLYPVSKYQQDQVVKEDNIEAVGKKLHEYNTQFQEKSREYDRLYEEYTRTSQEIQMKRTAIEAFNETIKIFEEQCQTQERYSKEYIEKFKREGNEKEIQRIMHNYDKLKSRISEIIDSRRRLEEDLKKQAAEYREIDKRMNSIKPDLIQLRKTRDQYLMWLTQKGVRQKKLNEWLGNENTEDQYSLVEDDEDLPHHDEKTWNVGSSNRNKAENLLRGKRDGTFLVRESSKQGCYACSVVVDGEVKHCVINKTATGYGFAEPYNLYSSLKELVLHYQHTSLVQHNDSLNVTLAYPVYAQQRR
Chain of PI3-kinase p110-delta/p85-alpha (O00329 whole entry): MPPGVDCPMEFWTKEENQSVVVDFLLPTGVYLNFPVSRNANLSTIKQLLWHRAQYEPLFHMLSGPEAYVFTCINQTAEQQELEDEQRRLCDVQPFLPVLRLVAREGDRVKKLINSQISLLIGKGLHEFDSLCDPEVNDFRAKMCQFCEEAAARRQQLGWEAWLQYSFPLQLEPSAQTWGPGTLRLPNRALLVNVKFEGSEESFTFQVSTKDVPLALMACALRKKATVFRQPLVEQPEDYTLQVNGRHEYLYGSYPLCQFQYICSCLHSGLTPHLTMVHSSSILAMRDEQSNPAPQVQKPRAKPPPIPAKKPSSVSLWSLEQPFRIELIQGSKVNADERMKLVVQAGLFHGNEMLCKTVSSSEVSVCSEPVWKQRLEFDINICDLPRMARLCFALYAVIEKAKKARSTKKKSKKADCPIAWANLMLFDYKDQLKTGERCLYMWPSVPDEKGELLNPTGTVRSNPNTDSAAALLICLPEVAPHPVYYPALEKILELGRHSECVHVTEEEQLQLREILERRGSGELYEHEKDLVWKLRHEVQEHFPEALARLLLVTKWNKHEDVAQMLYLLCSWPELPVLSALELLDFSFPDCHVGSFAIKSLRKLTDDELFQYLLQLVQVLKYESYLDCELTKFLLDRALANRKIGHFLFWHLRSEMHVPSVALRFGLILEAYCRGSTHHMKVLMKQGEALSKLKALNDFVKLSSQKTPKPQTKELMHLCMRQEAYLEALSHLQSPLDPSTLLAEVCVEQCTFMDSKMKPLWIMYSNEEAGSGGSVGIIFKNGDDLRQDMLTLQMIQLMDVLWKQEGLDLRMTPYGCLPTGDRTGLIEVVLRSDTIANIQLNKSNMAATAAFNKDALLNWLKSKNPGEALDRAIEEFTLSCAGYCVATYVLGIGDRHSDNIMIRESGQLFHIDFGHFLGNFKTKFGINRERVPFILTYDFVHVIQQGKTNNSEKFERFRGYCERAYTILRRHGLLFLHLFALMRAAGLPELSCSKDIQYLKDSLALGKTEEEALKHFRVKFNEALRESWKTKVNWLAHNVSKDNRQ

[5] = molecular target: PI3-kinase p110-alpha/p85-alpha (Homo sapiens, UniProt P42336); experiment: Inhibition of p110alpha/p85alpha (unknown origin) using L-alpha-phosphatidylinositol incubated for 40 mins by ADP depletion detection based luciferase assay; type: protein-complex assay
Chain of PI3-kinase p110-alpha/p85-alpha (P27986 whole entry): as the sequence (P27986 whole entry) above
Chain of PI3-kinase p110-alpha/p85-alpha (P42336 whole entry): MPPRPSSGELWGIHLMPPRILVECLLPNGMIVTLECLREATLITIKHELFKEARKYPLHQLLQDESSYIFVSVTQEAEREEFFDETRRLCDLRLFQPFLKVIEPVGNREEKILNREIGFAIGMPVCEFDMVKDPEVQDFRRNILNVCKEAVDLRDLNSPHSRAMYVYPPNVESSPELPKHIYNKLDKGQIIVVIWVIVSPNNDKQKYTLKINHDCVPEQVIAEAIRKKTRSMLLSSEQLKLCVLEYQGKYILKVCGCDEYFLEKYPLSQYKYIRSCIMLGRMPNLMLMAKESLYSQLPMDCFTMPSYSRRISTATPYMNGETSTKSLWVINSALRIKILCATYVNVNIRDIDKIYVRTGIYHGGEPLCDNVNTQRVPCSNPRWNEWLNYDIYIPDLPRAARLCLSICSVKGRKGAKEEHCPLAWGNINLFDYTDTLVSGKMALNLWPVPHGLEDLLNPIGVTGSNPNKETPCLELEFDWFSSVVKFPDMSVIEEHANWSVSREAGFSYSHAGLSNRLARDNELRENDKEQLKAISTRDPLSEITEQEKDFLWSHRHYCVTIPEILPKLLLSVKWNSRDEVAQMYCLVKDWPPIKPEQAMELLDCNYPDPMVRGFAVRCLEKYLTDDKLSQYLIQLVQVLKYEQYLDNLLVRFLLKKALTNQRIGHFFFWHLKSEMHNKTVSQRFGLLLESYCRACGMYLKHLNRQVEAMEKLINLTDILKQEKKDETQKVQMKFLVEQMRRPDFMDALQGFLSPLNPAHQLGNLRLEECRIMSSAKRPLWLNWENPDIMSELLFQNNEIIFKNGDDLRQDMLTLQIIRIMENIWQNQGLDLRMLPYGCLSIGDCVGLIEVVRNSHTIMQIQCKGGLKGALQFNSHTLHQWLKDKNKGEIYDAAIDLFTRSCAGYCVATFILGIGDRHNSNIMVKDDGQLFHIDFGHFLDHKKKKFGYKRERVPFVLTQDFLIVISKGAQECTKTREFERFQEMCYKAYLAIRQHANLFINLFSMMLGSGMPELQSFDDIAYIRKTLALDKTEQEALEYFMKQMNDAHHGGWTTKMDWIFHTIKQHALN

PI3K p110 beta/p85 alpha = PI3K p110 beta/p85 alpha (Homo sapiens, UniProt P42338); experiment: Inhibition of p110beta/p85alpha (unknown origin) using L-alpha-phosphatidylinositol incubated for 40 mins by ADP depletion detection based luciferase assay; type: protein-complex assay
Chain of PI3K p110 beta/p85 alpha (P27986 whole entry): as the sequence (P27986 whole entry) above
Chain of PI3K p110 beta/p85 alpha (P42338 whole entry): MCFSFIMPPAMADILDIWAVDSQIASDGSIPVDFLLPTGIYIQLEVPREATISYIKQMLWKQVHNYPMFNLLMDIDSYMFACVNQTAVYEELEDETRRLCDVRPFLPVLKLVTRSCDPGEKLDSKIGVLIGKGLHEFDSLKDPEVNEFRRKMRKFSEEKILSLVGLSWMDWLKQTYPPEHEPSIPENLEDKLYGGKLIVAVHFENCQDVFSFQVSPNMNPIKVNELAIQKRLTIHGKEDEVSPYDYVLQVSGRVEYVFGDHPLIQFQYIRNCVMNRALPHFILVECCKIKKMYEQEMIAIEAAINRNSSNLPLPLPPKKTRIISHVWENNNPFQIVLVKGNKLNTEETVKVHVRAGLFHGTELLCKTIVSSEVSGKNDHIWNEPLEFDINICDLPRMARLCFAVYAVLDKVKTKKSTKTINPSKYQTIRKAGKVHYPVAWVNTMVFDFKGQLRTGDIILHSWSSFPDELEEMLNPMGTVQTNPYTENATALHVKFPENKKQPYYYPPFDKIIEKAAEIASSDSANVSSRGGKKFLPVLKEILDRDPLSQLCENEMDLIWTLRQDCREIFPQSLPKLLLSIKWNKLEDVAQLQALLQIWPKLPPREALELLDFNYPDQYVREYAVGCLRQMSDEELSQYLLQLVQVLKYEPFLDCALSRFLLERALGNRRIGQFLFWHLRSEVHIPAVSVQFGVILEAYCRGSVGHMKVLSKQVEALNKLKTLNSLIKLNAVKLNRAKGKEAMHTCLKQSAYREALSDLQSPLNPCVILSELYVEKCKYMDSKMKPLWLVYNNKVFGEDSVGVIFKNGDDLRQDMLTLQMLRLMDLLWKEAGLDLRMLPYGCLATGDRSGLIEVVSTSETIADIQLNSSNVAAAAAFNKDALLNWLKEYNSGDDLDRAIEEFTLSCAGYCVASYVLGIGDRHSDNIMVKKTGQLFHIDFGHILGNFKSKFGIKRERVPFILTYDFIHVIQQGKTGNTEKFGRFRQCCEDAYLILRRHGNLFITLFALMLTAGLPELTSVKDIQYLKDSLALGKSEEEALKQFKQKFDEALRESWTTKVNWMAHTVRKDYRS

[6] = molecular target: PI3-kinase subunit gamma/Phosphoinositide 3-kinase regulatory subunit 5 (Homo sapiens, UniProt P48736); experiment: Inhibition of p110gamma/PIK3R5 (unknown origin) using L-alpha-phosphatidylinositol incubated for 40 mins by ADP depletion detection based luciferase assay; type: protein-complex assay

IC50 (MCF7) [µM] | IC50 (A549) [µM] | SMILES | IC50 [1] [µM] | IC50 [2] [µM] | further results
6.93 |  | COc1cc2nc(-c3cc(OCc4ccccc4)cc(C(N)=O)c3)nc(N3CCOCC3)c2cc1OC | 3.83 |  | 
> 20 |  | COCCOc1cc2nc(-c3cc(OC)cc(C(N)=O)c3)nc(N3CCOCC3)c2cc1OC | 2.7 |  | 
5.19 |  | COCCOc1cc2c(N3CCOCC3)nc(-c3cc(OC)cc(C(N)=O)c3)nc2cc1OC | 0.89 |  | 
8.52 |  | COc1cc(C(N)=O)cc(-c2nc(N3CCOCC3)c3cc(OC)c(OCC4CCOCC4)cc3n2)c1 | 3.14 |  | 
2.03 | 4.75 | COc1cc2nc(-c3cc(C(N)=O)cc(C(F)(F)F)c3)nc(N3CCOCC3)c2cc1OC | 0.71 | 1.19 | 
6.38 |  | COc1cc(C(N)=O)cc(-c2nc(N3CCOCC3)c3cc(OC)c(OCCN4CCCCC4)cc3n2)c1 | 1.28 |  | 
2.64 | 17.2 | COc1cc2nc(-c3cc(O)cc(C(N)=O)c3)nc(N3CCOCC3)c2cc1OC | 0.88 | 1.84 | IC50 [4]: 0.26 µM; IC50 [5]: 0.053 µM; IC50 (PI3K p110 beta/p85 alpha): 0.454 µM; IC50 [6]: 0.394 µM

The remaining lines, values behind:

SMILES | IC50 (MCF7) [µM] | IC50 (A549) [µM] | IC50 [1] [µM] | IC50 [2] [µM] | further results
COc1cc2nc(-c3ccc(O)c(C(N)=O)c3)nc(N3CCOCC3)c2cc1OC | 7.42 |  | 2.77 |  | 
COc1cc2nc(-c3ccc(OCc4ccccc4)c(C(N)=O)c3)nc(N3CCOCC3)c2cc1OC | 7.9 |  | 5.03 |  | 
CS(=O)(=O)N1CCN(Cc2cc3nc(-c4cccc5[nH]ncc45)nc(N4CCOCC4)c3s2)CC1 [PICTILISIB] | 1.09 | 2.28 | 0.37 | 1.24 | inhibition [3]: Active
COc1cc2nc(-c3cccc(C(=O)O)c3)nc(N3CCOCC3)c2cc1OC | > 20 |  | 12.5 |  | 
COc1cc2nc(-c3ccc(OC)c(C(N)=O)c3)nc(N3CCOCC3)c2cc1OC | 1.22 | 9.63 | 0.47 | 1.9 | 
COC(=O)c1cccc(-c2nc(N3CCOCC3)c3cc(OC)c(OC)cc3n2)c1 | 3.44 |  | 1.07 |  | 
COc1cc2nc(-c3ccc(NC(C)=O)cc3)nc(N3CCOCC3)c2cc1OC | 3.61 |  | 1.09 |  | 
COc1cc2nc(-c3cnc(N)nc3)nc(N3CCOCC3)c2cc1OC | 1.38 | 3.21 | 0.42 | 5 | 
